Experimental data pooled from the literature.
Lines come from different studies, so protocols differ.
Target: Cholinesterase (BCHE, Homo sapiens, UniProt P06276)
Observed: enzyme activity
Mode: inhibitor

`COc1ccc(S(=O)(=O)Oc2ccc(C=NNC(=O)c3ccc(F)cc3)cc2OC)cc1` gave an IC50 of 0.0764 µM (Ellman).
`O=[N+]([O-])c1c[nH]c(-c2n[nH]c(=S)n2/N=C/c2cc(Cl)cc(Cl)c2)c1` has an IC50 of 14.3 µM (Ellman).
For `COc1ccc(S(=O)(=O)Oc2ccc3ccccc3c2C=NNC(=O)c2ccc(F)cc2)cc1`, the IC50 was 0.134 µM (Ellman).
With `O=[N+]([O-])c1c[nH]c(-c2n[nH]c(=S)n2/N=C/c2ccc(F)c([N+](=O)[O-])c2)c1` the IC50 was 16.1 µM (Ellman).
`COc1ccc(S(=O)(=O)Oc2cccc(C=NNC(=O)c3ccc(F)cc3)c2)cc1` gave an IC50 of 0.111 µM (Ellman).
For `C#CCN(C)CCCCCCCOc1cccc(CN(C)c2c3c(nc4ccccc24)CCCC3)c1`, the IC50 was 0.31 µM (Ellman).
With `O=[N+]([O-])c1c[nH]c(-c2n[nH]c(=S)n2/N=C/c2ccc(Cl)cc2[N+](=O)[O-])c1` the IC50 was 16.4 µM (Ellman).
The IC50 of `C#CCN(C)CCCOc1cccc(CN(C)c2c3c(nc4ccccc24)CCCC3)c1` is reported as 0.41 µM (Ellman).
`Cc1ccc(CN2CCN(Cc3nnc(-c4ccccc4)o3)CC2)cc1` gave an IC50 of greater than 10 µM (Ellman).
For `CSc1ccc(C=NNC(=O)c2cc(-c3cn(C)c4ccccc34)on2)cc1`, the IC50 was greater than 100 µM.
With `C#CCN(C)CCCCCOCc1ccc(CN(C)c2c3c(nc4ccccc24)CCCC3)cc1` the IC50 was 0.61 µM (Ellman).
`COc1ccc(OC)c(C=NNC(=O)c2cc(-c3cn(C)c4ccccc34)on2)c1` gave an IC50 of greater than 100 µM.
The IC50 of `C#CCN(C)CCCCCOCc1ccc(CN(C)c2c3c(nc4ccc(C)cc24)CCCC3)cc1` is reported as 1.12 µM (Ellman).
The IC50 of `COc1cccc(C=NNC(=O)c2cc(-c3cn(C)c4ccccc34)on2)c1OC` is reported as greater than 100 µM.
`COc1ccc(/C=N/n2c(-c3cc([N+](=O)[O-])c[nH]3)n[nH]c2=S)cc1` gave an IC50 of 26.2 µM (Ellman).
The IC50 of `C#CCN(C)CCCCCCOCc1ccc(CN(C)c2c3c(nc4ccccc24)CCCC3)cc1` is reported as 0.43 µM (Ellman).
With `O=[N+]([O-])c1c[nH]c(-c2n[nH]c(=S)n2/N=C/c2ccc(Br)c(Br)c2)c1` the IC50 was 28.4 µM (Ellman).
The IC50 of `C#CCN(C)CCCCOc1cccc(CN(C)c2c3c(nc4ccccc24)CCCC3)c1` is reported as 0.37 µM (Ellman).
With `Cn1cc(-c2cc(C(=O)NN=Cc3cccc(Br)c3)no2)c2ccccc21` the IC50 was greater than 100 µM.
`O=[N+]([O-])c1c[nH]c(-c2n[nH]c(=S)n2/N=C/c2c(O)cc(O)cc2O)c1` has an IC50 of 6.8 µM (Ellman).
With `COc1ccccc1C=NNC(=O)c1cc(-c2cn(C)c3ccccc23)on1` the IC50 was greater than 100 µM.
`CN(C)c1ccc(/C=N/n2c(-c3cc([N+](=O)[O-])c[nH]3)n[nH]c2=S)c(O)c1` gave an IC50 of 22.2 µM (Ellman).
